An excerpt weighted towards active compounds, which were near 5.9% of everything screened.
GASC1 inh: inhibitors of human demethylase GASC-1 KDM4C; GST-KDM4C 2-372, H3K9me3 peptide, LANCE TR-FRET; 0.15% of 96,000 active; inhibition, % at 12.5 µM;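 active = mean replicate inhibition above about 25%, with at least 55% of replicates also reaching it, limit read from the data, passing the limit was not always enough; inconclusive = only one of those two conditions met; inactive = neither condition met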
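System – N-terminal GST-fused human GASC-1 (KDM4C) fragment, residues 2-372 · Input – enzyme final amount 10 nM · Technique – LANCE TR-FRET, Eu antibody, ULight-streptavidin, EDTA, ex 340 nm, em 618/671 nm · Medium – HEPES buffer, pH 7.5, plus ascorbate · Incubation – enzyme reaction 30 min, then detection 60 min, both room temperature · Reagent – H3K9me3 peptide with Fe(II)/2OG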
Tcruzi prolif: inhibitors of T. cruzi proliferation | T. cruzi beta-gal in NIH3T3, GalScreen luminescence, 90 h | 5.9% of 77,000 active | inhibition, % at 8.34 µM;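 active = mean inhibition above about 93%, with at least 55% of replicates each passing it, limit read from the data, passing the limit was not always enough; inconclusive = only one of those two conditions holds; inactive = neither condition holds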
Pf Dd2 growth: blocks growth of Plasmodium falciparum Dd2 parasites; P. falciparum Dd2 growth, SYBR Green, 72 h; hits give low values; 2.3% of 94,000 active; AID 1159554; activity change, % at 10 µM; in the data active = activity change below about -80%; inconclusive = no clear call, values can overlap the other calls
IDH1 R132H inh: IDH1 R132H (human) inhibition; inhibition, % at 10 µM; 0.18% of 70,000 active; IDH1 R132H reductase, diaphorase/resazurin fluorescence, 60 min; O75874; AID 624101; in the data active = inhibition above about 34%; inconclusive = no clear call, values can overlap the other calls; inactive = below about 11%;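 also: 0% = DMSO and 100% = no enzyme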
Target sequence (O75874 whole entry R132H): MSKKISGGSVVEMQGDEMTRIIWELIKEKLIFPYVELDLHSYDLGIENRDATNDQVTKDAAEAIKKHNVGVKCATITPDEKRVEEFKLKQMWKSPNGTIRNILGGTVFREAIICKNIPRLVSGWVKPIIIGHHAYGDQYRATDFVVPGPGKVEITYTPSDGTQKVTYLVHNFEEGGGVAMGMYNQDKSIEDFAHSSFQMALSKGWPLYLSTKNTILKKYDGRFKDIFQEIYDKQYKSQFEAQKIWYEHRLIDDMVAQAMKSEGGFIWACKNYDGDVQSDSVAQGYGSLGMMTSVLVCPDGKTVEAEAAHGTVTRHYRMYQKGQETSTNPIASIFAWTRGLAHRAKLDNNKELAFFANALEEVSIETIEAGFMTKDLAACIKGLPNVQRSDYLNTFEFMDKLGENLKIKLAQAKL
Starred values were filed as active, the others as inactive; ? = inconclusive; / = not tested or not shown; ! = not confirmed by another sample.

SMILES	GASC1 inh	Tcruzi prolif	Pf Dd2 growth	IDH1 R132H inh
COc1ccccc1S(=O)(=O)N(C)C[C@H]1OCc2ccccc2-c2c(n(C)c3ccccc23)C(=O)N([C@@H](C)CO)C[C@@H]1C	-4	72	-87*	/
Cc1ccccc1-c1ccccc1[C@H]1[C@@H](C#N)N(C(=O)c2cccc(F)c2)[C@@H]1CO	-2	/	-57	/
C[C@@H]1CN([C@@H](C)CO)C(=O)c2cc(NC(=O)Nc3ccc(C(F)(F)F)cc3)ccc2O[C@@H](C)CCCCO[C@@H]1CN(C)CC1CCCCC1	-5	100*	-49	1
C[C@H]1CCCCO[C@@H](CN(C)Cc2ccc(C(=O)O)cc2)[C@@H](C)CN([C@@H](C)CO)C(=O)c2cc(NC(=O)Nc3cccc4ccccc34)ccc2O1	8	15	-35	-20
C[C@@H]1CCCCO[C@H](CN(C)C(=O)Nc2ccc(F)cc2)[C@H](C)CN([C@H](C)CO)C(=O)c2cc(NC(=O)C3CCCCC3)ccc2O1	-2	56	-81*	/
O=C(Nc1ccc(C(F)(F)F)cc1)N1C[C@@H]2N[C@H](C1)C2c1ccc(-c2cccnc2)cc1 (some centres not stated)	0	/	-91*!	/
CO[C@@H]1CN(C)C(=O)c2cc(NC(=O)c3cc(C)on3)ccc2OC[C@@H](C)N(S(=O)(=O)c2cccc(C)c2)C[C@H]1C	-1	68	-50	-1
C[C@@H]1CN([C@@H](C)CO)C(=O)Cc2cc(NC(=O)Cc3cn(C)c4ccccc34)ccc2O[C@H]1CN(C)Cc1ccc(Oc2ccccc2)cc1	6	9	-90*	0
O=C(O)C(c1ccccc1)N1C(=O)/C(=C/c2ccncc2)SC1=S (configuration not stated)	/	/	/	66*
C[C@@H]1CCCCO[C@@H](CN(C)C(=O)Cc2ccccc2)[C@H](C)CN([C@@H](C)CO)C(=O)c2cc(N(C)C)ccc2O1	3	12	-12	-5
Cc1ccc(S(=O)(=O)NCC[C@H]2CC[C@@H](NC(=O)c3cccc(F)c3)[C@@H](CO)O2)cc1	44*	1	13	1
O=C(Nc1ccccc1F)N1CC(=O)N2[C@H](CO)[C@@H](c3ccc(-c4ccccc4)cc3)[C@H]2C1	-1	/	-84*	/
C[C@@H]1CN([C@@H](C)CO)C(=O)Cc2cc(NC(=O)Nc3cccc4ccccc34)ccc2O[C@@H]1CN(C)CC1CC1	-1	36	-85*	1
C[C@@H]1CN([C@H](C)CO)C(=O)c2cc(NC(=O)NC3CCCCC3)ccc2O[C@@H](C)CCCCO[C@@H]1CN(C)S(=O)(=O)c1cccs1	-3	90	-84*	-1
C[C@@H]1CCCCO[C@@H](CN(C)S(=O)(=O)c2cccs2)[C@@H](C)CN([C@@H](C)CO)C(=O)c2cc(NC(=O)Nc3ccc(F)cc3)ccc2O1	0	27	-35	1
C[C@@H]1CN([C@@H](C)CO)S(=O)(=O)c2ccc(-c3cccc(F)c3)cc2O[C@H]1CN(C)S(C)(=O)=O	-1	62	-20	-4
CC(=O)Oc1cc(C(C)C)c(OCCN(C)C)cc1C	/	/	/	0
CCNC(=O)C[C@@H]1CC[C@H]2[C@@H](COC[C@@H](O)CN2C(=O)Nc2ccc(C(F)(F)F)cc2)O1	-4	-63	-32	/
C[C@H]1CN([C@@H](C)CO)C(=O)c2cccc(NC(=O)c3cnccn3)c2O[C@H]1CN(C)Cc1ccc(C(=O)Nc2ccccc2N)cc1	-2	/	-30	/
COc1ccc(CN(C)C[C@H]2Oc3c(NC(=O)c4ccc(-c5nccs5)cc4)cccc3C(=O)N([C@@H](C)CO)C[C@H]2C)cc1	-1	/	-82*	-8
COc1ccc(NC(=O)Nc2ccc3c(c2)CC(=O)N([C@@H](C)CO)C[C@H](C)[C@@H](CN(C)Cc2ccc(C(=O)Nc4ccccc4N)cc2)O3)cc1	-1	/	-88*	/
COc1ccc2c3c(n(C)c2c1)[C@H](CO)NCC31CCN(Cc2ccc(F)cc2)CC1	/	/	-83*	/
CN(C)CC#Cc1cccc(-c2nc(C(=O)N3CCN(Cc4ccccc4)CC3)cc3c2[C@@H](CCO)N(S(=O)C(C)(C)C)C3)c1 (some centres not stated)	/	/	-3	/
C[C@@H]1CN([C@@H](C)CO)C(=O)c2cc(NC(=O)Nc3ccc(C(F)(F)F)cc3)ccc2O[C@@H](C)CCCCO[C@@H]1CN(C)S(=O)(=O)c1ccccc1	1	76	-44	/
COc1ccc(S(=O)(=O)Nc2ccc3c(c2)C(=O)N([C@@H](C)CO)C[C@H](C)[C@H](CN(C)C(=O)Nc2ccc(C(F)(F)F)cc2)OCCCC[C@@H](C)O3)cc1	2	60	-84*	/
SMILES	GASC1 inh	Tcruzi prolif	Pf Dd2 growth	IDH1 R132H inh
COc1cccc(CNC(=O)[C@@H]2[C@@H](CO)[C@@H]3Cn4c(ccc(C5=CCCC5)c4=O)[C@@H]3N2CC2CC2)c1	11	37	-9	/
C[C@H](CO)N1C[C@H](C)[C@H](CN(C)Cc2ccc(C(=O)Nc3ccccc3N)cc2)Oc2c(NS(=O)(=O)c3ccc(Cl)cc3)cccc2C1=O	0	/	-89*	0
COCC(=O)N(C)C[C@@H]1Oc2ncc(-c3ccccc3C)cc2C(=O)N([C@@H](C)CO)C[C@@H]1C	1	-3	33	0
O=S(=O)(N[C@H]1CC[C@@H](CCn2cc(C3CC3)nn2)O[C@H]1CO)c1ccc(F)cc1	-1	-26	-8	0
O=C(NC1CCC1)[C@@H]1[C@@H](CO)[C@@H]2Cn3c(ccc(-c4ccc(F)cc4)c3=O)[C@H]1N2Cc1cocn1	1	/	12	/
COc1ccc(C#Cc2ccc3c(c2)[C@H]2[C@H](CCN2C(=O)c2ccccn2)[C@@H](CO)N3)cc1	-2	/	-91*	/
C[C@H](CO)N1C[C@H](C)[C@@H](CN(C)C(=O)Nc2ccc3c(c2)OCO3)Oc2ccc(NC(=O)Nc3ccc(C(F)(F)F)cc3)cc2CC1=O	-2	/	-93*	/
COc1cccc(NC(=O)N(C)C[C@@H]2Oc3cc(-c4ccccc4F)ccc3S(=O)(=O)N([C@@H](C)CO)C[C@H]2C)c1	-1	68	-14	-3
C/C=C/c1cnc2c(c1)C(=O)N([C@H](C)CO)C[C@H](C)[C@H](CN(C)Cc1ccccc1F)O2	-3	/	-66	0
CO[C@H]1CN(C)C(=O)c2cc(NC(C)=O)ccc2OC[C@@H](C)N(C(=O)CC2CC2)C[C@H]1C	38*	9	-12	85*
CN(C)C(=O)C[C@H]1C[C@H]2c3cc(NC(=O)Cc4ccncc4)ccc3O[C@H]2[C@@H](CO)O1	6	11	9	-1
COc1ccc(NC(=O)Nc2ccc3c(c2)C(=O)N([C@H](C)CO)C[C@@H](C)[C@H](CN(C)S(=O)(=O)c2ccc(OC)cc2)OCCCC[C@H](C)O3)cc1	0	-14	9	-1
COc1ccc(CN2CC3(CN(C(=O)c4ccccc4)C3)c3c([nH]c4cc(OC)ccc34)[C@@H]2CO)cc1	-1	/	-48	/
C[C@H]1CN([C@@H](C)CO)C(=O)c2c(c3ccccc3n2C)-c2ccccc2CO[C@@H]1CN(C)Cc1ccccc1C(F)(F)F	-6	/	-85*	/
CCCN(C)C[C@H]1OCCCC[C@H](C)Oc2ccc(NC(=O)Nc3ccc(C(F)(F)F)cc3)cc2C(=O)N([C@@H](C)CO)C[C@H]1C	-1	54	-69	0
